Laboratory results reported in ChEMBL document CHEMBL3259659, “Polyisoprenylated methylated protein methyl esterase: a putative biomarker and therapeutic target for pancreatic cancer” (Eur J Med Chem, 2014).
Active and inactive are the calls of the source. No cut-off for these calls is given here.

Legend:
MIA PaCa-2 [1] = test: (§1) Cytotoxicity against human MIAPaCa2 cells harboring K-Ras mutant oncogene after 48 hrs by fluorescence assay; type: functional, cell-based
In short: (§2)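 Cells from ATCC, kept at 37°C in 5% CO2 to about 80% confluence, trypsinized and plated at 1×10^4 cells/well in medium with 5% FBS. Treated with PCAIs 0–20 μM for 48 h. Viability by resazurin (0.02% in Dulbecco PBS, 20 μL added), fluorescence read after 2 h at ex 560/em 590 nm. EC50 by nonlinear regression of concentration-response.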

[2] = as §1; type: functional, cell-based; settings: MIA PaCa-2, 48 h; in short: as §2
BXPC-3 [3] = test: (§3) Cytotoxicity against human BxPC3 cells after 48 hrs by fluorescence assay; type: functional, cell-based; in short: as §2
[4] = as §3; type: functional, cell-based; settings: BXPC-3, 48 h; in short: as §2
[5] = Lipophilicity, log D of the compound; type: physicochemical; settings: octanol/water
Homo sapiens = species on record: Homo sapiens; test: (§4) Inhibition of PMPMEase (unknown origin) using RD-PNB as substrate incubated for 15 mins prior to substrate addition measured after 2 hrs by RP-HPLC analysis
In short: (§5)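 Enzyme (1 μg) preincubated 15 min with inhibitor (1–1000 μM, dissolved in water), then RD-PNB (1 mM, in DMSO) added. Incubated 2 h at 37°C in 100 mM Tris-HCl pH 7.4, stopped with methanol, centrifuged. Supernatant analysed by RP-HPLC with UV detection at 260 nm. IC50 by nonlinear regression; Ki derived from previously reported RD-PNB kinetics.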

[6] = as §4; set-up: species or system Homo sapiens; in short: as §5
BXPC-3 [7] = test: Cytotoxicity against human BxPC3 cells at 20 uM after 24 to 72 hrs by fluorescence assay; type: functional, cell-based
In short: (§6)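 Same viability method: cells plated at 1×10^4 cells/well in 5% FBS medium, exposed to 20 μM PCAI for 24, 48 and 72 h. Resazurin (0.02% in Dulbecco PBS) added, fluorescence ex 560/em 590 nm read 2 h later.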

MIA PaCa-2 [8] = test: Cytotoxicity against human MIAPaCa2 cells harboring K-Ras mutant oncogene at 20 uM after 24 to 72 hrs by fluorescence assay; type: functional, cell-based; in short: as §6
MIA PaCa-2 [9] = test: Induction of apoptosis in human MIAPaCa2 cells harboring K-Ras mutant oncogene assessed as early apoptotic cells at 2 uM after 48 hrs by acridine orange/ethidium bromide staining-based fluorescence microscopy; type: functional, cell-based
In short: (§7)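 5×10^4 MIA PaCa-2 cells cultured in chamber slide wells and treated 48 h at 0.5, 1 and 2 μM in 5% FBS. Stained with acridine orange/ethidium bromide (10 μg/mL). Imaged by fluorescence microscopy (x40 objective, 480/30 nm excitation). Green intact nuclei scored as viable; bright green fragmented nuclei as early apoptotic; orange-red condensed nuclei as apoptotic.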

MIA PaCa-2 [10] = test: Induction of apoptosis in human MIAPaCa2 cells harboring K-Ras mutant oncogene assessed as viable cells at 1 uM after 48 hrs by acridine orange/ethidium bromide staining-based fluorescence microscopy; type: functional, cell-based; in short: as §7
MIA PaCa-2 [11] = test: Induction of apoptosis in human MIAPaCa2 cells harboring K-Ras mutant oncogene at 0.5 to 2 uM after 48 hrs by acridine orange/ethidium bromide staining-based fluorescence microscopy; type: functional, cell-based; in short: as §7

Row | Structure (SMILES) | Activity (MIA PaCa-2 [1]) | EC50 [2] | Activity (BXPC-3 [3]) | EC50 [4] | logD [5] | Activity (Homo sapiens) | Ki [6] | Activity (BXPC-3 [7]) | Activity (MIA PaCa-2 [8]) | Activity (MIA PaCa-2 [9]) | Activity (MIA PaCa-2 [10]) | Activity (MIA PaCa-2 [11])
1 | CC(C)=CCC/C(C)=C/CC/C(C)=C/CSC[C@H](NC(=O)CCCCCN1CCCC1)C(=O)NC1CCCCCCC1 | Dose-dependent effect | 1.9 µM | Dose-dependent effect | 4 µM | 5.37 | Dose-dependent effect | 11.9 µM |  |  |  |  | 
2 | CC(C)=CCC/C(C)=C/CC/C(C)=C/CSC[C@H](NC(=O)CCCCCN1CCCC1)C(=O)NC1CCCCC1 | Dose-dependent effect | 5.6 µM | Dose-dependent effect | 12.7 µM | 4.48 | Dose-dependent effect | 11.2 µM |  |  |  |  | 
3 | CC(C)=CCC/C(C)=C/CC/C(C)=C/CSC[C@H](NC(=O)CCCCCN1CCCC1)C(=O)N1CCCC1 | Dose-dependent effect | 10.8 µM | Dose-dependent effect | 6.5 µM | 3.31 | Dose-dependent effect | 9.7 µM |  |  |  |  | 
4 | CC(C)=CCC/C(C)=C/CC/C(C)=C/CSC[C@H](NC(=O)CCCCCN1CCN(C)CC1)C(=O)N1CCCCC1 | Dose-dependent effect | 14.3 µM | Dose-dependent effect | 8.8 µM | 4.27 | Dose-dependent effect | 13 µM |  |  |  |  | 
5 | CC(C)=CCC/C(C)=C/CC/C(C)=C/CSC[C@H](NC(=O)CCCCCN1CCCC1)C(=O)NC1CCCCCC1 | Dose-dependent effect | 6.8 µM | Dose-dependent effect | 5.8 µM | 4.93 | Dose-dependent effect | 11.6 µM |  |  |  |  | 
6 | CC(C)=CCC/C(C)=C/CC/C(C)=C/CSc1ccccc1C(N)=O |  | > 20 µM |  | > 20 µM | 6.03 |  |  | inactive | inactive |  |  | 
7 | CC(C)=CCC/C(C)=C/CC/C(C)=C/CSC[C@H](NC(=O)CCCCCN1CCN(C)CC1)C(=O)NC1CCCC1 | Dose-dependent effect | 10.9 µM | Dose-dependent effect | > 20 µM | 4.55 | Dose-dependent effect | 10.1 µM |  |  |  |  | 
8 | CC(C)=CCC/C(C)=C/CC/C(C)=C/CSC[C@H](NC(=O)CCCCCN1CCN(C)CC1)C(=O)NC1CCCCCC1 | Dose-dependent effect | 2.7 µM | Dose-dependent effect | 6.2 µM | 5.44 | Dose-dependent effect | 17.6 µM |  |  |  |  | 
9 | CC(C)=CCC/C(C)=C/CC/C(C)=C/CSC[C@H](NC(=O)CCCCCN1CCN(C)CC1)C(=O)NC1CCCCC1 | Dose-dependent effect | 5.9 µM | Dose-dependent effect | 12 µM | 4.99 | Dose-dependent effect | 16.9 µM |  |  |  |  | 
10 | CC(C)=CCC/C(C)=C/CC/C(C)=C/CSC[C@H](NC(=O)CCCCCN1CCN(C)CC1)C(=O)N1CCCC1 | Dose-dependent effect | 6 µM | Dose-dependent effect | 3.2 µM | 3.82 | Dose-dependent effect | 20 µM |  |  |  |  | 
11 | CC(C)=CCC/C(C)=C/CC/C(C)=C/CSc1ccccc1C(=O)O [SALIRASIB] |  | > 20 µM |  | > 20 µM | 3.43 |  |  | inactive | inactive |  |  | 
12 | CC(C)=CCC/C(C)=C/CC/C(C)=C/CSC[C@H](NC(=O)CCCCCN1CCCC1)C(=O)N1CCCCC1 | Dose-dependent effect | 12.4 µM | Dose-dependent effect | 8.7 µM | 3.76 | Dose-dependent effect | 11 µM |  |  |  |  | 
13 | CC(C)=CCC/C(C)=C/CC/C(C)=C/CSC[C@H](NC(=O)CCCCCN1CCCC1)C(=O)NC1CCCC1 | Dose-dependent effect | 3.2 µM | Dose-dependent effect | 6.8 µM | 4.04 | Dose-dependent effect | 3.7 µM |  |  |  |  | 
14 | CC(C)=CCC/C(C)=C/CC/C(C)=C/CSC[C@H](NC(=O)CCCCCN1CCN(C)CC1)C(=O)NC1CC1 | Dose-dependent effect | 10.4 µM | Dose-dependent effect | 6.3 µM | 3.66 | Dose-dependent effect | 13.8 µM |  |  |  |  | 
15 | CC(C)=CCC/C(C)=C/CC/C(C)=C/CSC[C@H](NC(=O)CCCCCN1CCN(C)CC1)C(=O)NC1CCCCCCC1 | Dose-dependent effect | 2.5 µM | Dose-dependent effect | 7.5 µM | 5.88 | Dose-dependent effect | 15.2 µM |  |  | Active | inactive | Active
16 | CC(C)=CCC/C(C)=C/CC/C(C)=C/CSC[C@H](NC(=O)CCCCCN1CCCC1)C(=O)NC1CC1 | Dose-dependent effect | > 20 µM | Dose-dependent effect | > 20 µM | 3.15 | Dose-dependent effect | 17.5 µM |  |  |  |  | 
